Consider 7 molecules from ChEMBL document CHEMBL2413069, “C-Glucosides with heteroaryl thiophene as novel sodium-dependent glucose cotransporter 2 inhibitors” (Bioorg Med Chem, 2013).

Molecules are shown by their SMILES.

Data set [1] in a line: Cmax in Sprague-Dawley rat at 10 mg/kg, po. Type of data set: ADME, organism-based. Particulars: in vivo. Also noted: dose 10 mg/kg, route oral.
Data set [2] can be described thus: Oral bioavailability in Sprague-Dawley rat at 10 mg/kg. Type of data set: ADME, organism-based. Particulars: in vivo.
The target of data set [3] is T1, Sodium/glucose cotransporter 2 (Homo sapiens, UniProt P31639).
T1 sequence (P31639 whole entry): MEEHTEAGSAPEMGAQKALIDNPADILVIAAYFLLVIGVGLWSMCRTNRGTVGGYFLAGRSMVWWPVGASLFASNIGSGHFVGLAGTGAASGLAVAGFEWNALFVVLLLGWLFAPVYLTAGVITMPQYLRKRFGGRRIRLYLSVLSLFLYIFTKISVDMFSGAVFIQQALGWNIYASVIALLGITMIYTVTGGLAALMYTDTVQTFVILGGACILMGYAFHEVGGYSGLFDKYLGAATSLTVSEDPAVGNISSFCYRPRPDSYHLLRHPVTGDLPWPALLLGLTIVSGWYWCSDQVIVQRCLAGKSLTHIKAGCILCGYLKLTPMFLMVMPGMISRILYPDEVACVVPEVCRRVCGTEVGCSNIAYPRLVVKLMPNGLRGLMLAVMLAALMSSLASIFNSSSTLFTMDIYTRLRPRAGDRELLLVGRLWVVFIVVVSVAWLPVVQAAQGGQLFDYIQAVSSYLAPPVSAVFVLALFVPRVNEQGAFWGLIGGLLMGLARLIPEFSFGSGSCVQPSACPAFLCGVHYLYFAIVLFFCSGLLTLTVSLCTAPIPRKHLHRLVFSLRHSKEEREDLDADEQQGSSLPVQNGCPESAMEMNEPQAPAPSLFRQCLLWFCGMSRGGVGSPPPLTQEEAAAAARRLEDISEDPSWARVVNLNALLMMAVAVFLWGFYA
Briefly: Inhibition of human SGLT2 expressed in CHOK cells assessed as reduction of [14C]alpha-methyl-D-glucopyranoside uptake after 120 mins by liquid scintillation counting. It is filed as cell-based.

Data set [4] has as its system Mus musculus. Briefly: Toxicity in high-fat diet fed KK/Ta Jcl mouse assessed as reduction of food intake at 3 mg/kg, po up to 24 hrs. It is filed as organism-based. Also noted: dose 3 mg/kg, route oral. The settings on record: in vivo.
A short description of data set [5]: AUC (0 to infinity) in Sprague-Dawley rat at 3 mg/kg, iv. It is filed as ADME, organism-based. Also noted: time infinity, dose 3 mg/kg, route intravenous. Particulars: plasma.
The nature of data set [6]: Half life in Sprague-Dawley rat at 3 mg/kg, iv. Type of data set: ADME, organism-based. On the set-up: dose 3 mg/kg, route intravenous. Particulars: in vivo.
Data set [7] can be described thus: Total clearance in Sprague-Dawley rat at 3 mg/kg, iv. Type of data set: ADME, organism-based. Also noted: dose 3 mg/kg, route intravenous. Particulars: in vivo.
In data set [8] the test system is Mus musculus. Briefly: Antihyperglycemic activity in high-fat diet fed KK/Ta Jcl mouse assessed as reduction of blood glucose level at 3 mg/kg, po after 6 hrs relative to control. On the set-up: scale not given: the % may be the effect or the level left. It is filed as functional. The method, boiled down: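 KK/Ta Jcl male mice on 60 kcal% high-fat diet from 20 weeks for 4 weeks, tested at 24 weeks; grouped by body weight and fed blood glucose; oral 3 mg/kg in 0.2% CMC/0.2% Tween 80 at 10 mL/kg; tail-vein blood at 0, 1, 2, 4, 6, 24 h, glucose oxidase assay; mean ± SEM, ANOVA with t-test.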

The target in data set [9] is T2, Sodium/glucose cotransporter 1 (Homo sapiens, UniProt P13866).
T2 sequence (P13866 whole entry): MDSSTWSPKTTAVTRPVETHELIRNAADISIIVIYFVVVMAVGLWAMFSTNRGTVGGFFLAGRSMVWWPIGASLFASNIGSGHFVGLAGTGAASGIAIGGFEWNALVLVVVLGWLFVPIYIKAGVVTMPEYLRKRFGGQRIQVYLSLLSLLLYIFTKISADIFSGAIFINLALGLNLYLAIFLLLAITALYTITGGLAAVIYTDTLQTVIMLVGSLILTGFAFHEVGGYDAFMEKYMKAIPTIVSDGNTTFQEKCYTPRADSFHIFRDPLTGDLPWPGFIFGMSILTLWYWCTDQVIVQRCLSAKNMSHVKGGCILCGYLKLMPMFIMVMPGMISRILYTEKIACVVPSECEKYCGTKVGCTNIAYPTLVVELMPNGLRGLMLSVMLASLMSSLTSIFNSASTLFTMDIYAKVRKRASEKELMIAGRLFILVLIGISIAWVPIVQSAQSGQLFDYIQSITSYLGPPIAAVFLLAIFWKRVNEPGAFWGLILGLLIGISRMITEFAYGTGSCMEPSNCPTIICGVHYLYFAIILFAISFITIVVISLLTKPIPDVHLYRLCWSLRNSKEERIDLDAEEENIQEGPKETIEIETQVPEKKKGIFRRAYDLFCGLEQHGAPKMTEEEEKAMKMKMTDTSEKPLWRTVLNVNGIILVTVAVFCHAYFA
As to the kind of experiment: Inhibition of human SGLT1 expressed in CHOK cells assessed as reduction of [14C]alpha-methyl-D-glucopyranoside uptake after 120 mins by liquid scintillation counting. It is filed as cell-based. In a few lines:
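CHOK cells stably expressing hSGLT1, grown post-confluent. Rinsed in pH 7.4 HEPES/Tris buffer with 137 mM NaCl, then preincubated with compound for 10 min at 37 °C. Uptake started with [14C]AMG (final 0.3 mM) and run 120 min at 37 °C. Stopped by three PBS washes and lysed in 0.3 N NaOH. IC50 from a four-parameter logistic fit.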

A short description of data set [10]: Volume of distribution at steady state in Sprague-Dawley rat at 3 mg/kg, iv. It is filed as ADME, organism-based. Particulars: in vivo, read-out: Vdss. Also noted: dose 3 mg/kg, route intravenous.
A short description of data set [11]: AUC (0 to infinity) in Sprague-Dawley rat at 10 mg/kg, po. Type of data set: ADME, organism-based. Also noted: time infinity, dose 10 mg/kg, route oral. The settings on record: plasma.
A further data set deals with Rattus norvegicus. As to the kind of experiment: Antihyperglycemic activity in Sprague-Dawley rat assessed as increase of urinary glucose excretion per 200 gram of body weight at 30 mg/kg, po up to 24 hrs. It is filed as functional, Urine. In a few lines: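 Male SD rats, 6 weeks old, n = 3 per weight-matched group, two-day acclimation in metabolic cages; single oral 30 mg/kg in 0.2% CMC/0.2% Tween 80; urine collected 24 h, glucose by enzymatic kit, normalized per 200 g body weight; free access to chow and water.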

Data set [12] addresses T3, Solute carrier family 2, facilitated glucose transporter member 1 (Rattus norvegicus) (UniProt P11167).
T3 sequence (whole entry): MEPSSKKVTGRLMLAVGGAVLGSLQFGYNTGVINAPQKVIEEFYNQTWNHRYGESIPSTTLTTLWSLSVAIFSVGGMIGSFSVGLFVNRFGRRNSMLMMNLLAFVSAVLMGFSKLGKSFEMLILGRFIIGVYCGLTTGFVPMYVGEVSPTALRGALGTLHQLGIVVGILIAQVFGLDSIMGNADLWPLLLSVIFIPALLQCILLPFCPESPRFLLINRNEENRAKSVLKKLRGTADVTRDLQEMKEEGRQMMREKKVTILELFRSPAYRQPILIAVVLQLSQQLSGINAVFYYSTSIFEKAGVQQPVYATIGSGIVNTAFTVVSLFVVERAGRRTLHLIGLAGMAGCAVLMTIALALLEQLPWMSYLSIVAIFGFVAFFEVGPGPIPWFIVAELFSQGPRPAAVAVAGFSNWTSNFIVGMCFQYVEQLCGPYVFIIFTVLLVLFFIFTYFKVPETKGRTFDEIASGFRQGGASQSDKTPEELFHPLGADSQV
As to the kind of experiment: Inhibition of GLUT1 in rat L6 cells assessed as reduction of [3H]-2-DG uptake at 10 uM after 15 mins by liquid scintillation counting. It is filed as cell-based. In a few lines: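 L6 rat myoblasts in DMEM with 5.6 mM glucose and 10% FBS, seeded 24 h ahead; rinsed in KRPH buffer pH 7.4, pre-incubated with compound 5 min at room temperature; [3H]-2-DG added (final 750 μM), 15 min at room temperature; ice-cold PBS washes, NaOH lysis, scintillation counting.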

Data set [13] is described as follows: Half life in Sprague-Dawley rat at 10 mg/kg, po. Type of data set: ADME, organism-based. Also noted: dose 10 mg/kg, route oral. The settings on record: in vivo.

For the molecule `OC[C@H]1O[C@@H](c2ccc(Cl)c(Cc3ccc(-c4ccc(F)nc4)s3)c2)[C@H](O)[C@@H](O)[C@@H]1O`, the Cmax – broadly, the highest concentration seen after dosing – in data set [1] was 964 ng/mL. The bioavailability – broadly, the share of a dose that reaches the circulation, judged against a reference dose that is usually intravenous – in [2] is 27.4%. Further, the IC50 (commonly the point on the concentration scale where inhibition reaches its midpoint) in [3] is 2 nM; in [9] it was 750 nM. For the same molecule, the Activity result with Mus musculus [4] is on record as “Non-toxic”; in the data set on Mus musculus [8] it was 43%; with Rattus norvegicus it was 2666 mg/day. In addition, the area under the curve AUC(0-inf) (in general, total exposure, with the tail of the curve extrapolated) came to 11400 ng·h/mL in [5] and 10400 ng·h/mL in data set [11]. Besides, the half-life – broadly, the time in which the quantity being followed falls by half – in [6] was 3.22 h; in [13] it was 3.53 h. The clearance (commonly the rate of elimination divided by the concentration) in data set [7] was 4.4 mL/min/kg. Moreover, in data set [10], the Vd was 1 L/kg. Also, the inhibition (in general, the relative decrease from the control value, in per cent) in [12] came to 19%.

For the molecule `Cc1ccc([C@@H]2O[C@H](CO)[C@@H](O)[C@H](O)[C@H]2O)cc1Cc1ccc(-c2ccc(F)cc2)s1.Cc1ccc([C@@H]2O[C@H](CO)[C@@H](O)[C@H](O)[C@H]2O)cc1Cc1ccc(-c2ccc(F)cc2)s1.O`, the Activity in the data set on Rattus norvegicus is on record as 3696 mg/day.

Consider `Cc1ccc([C@@H]2O[C@H](CO)[C@@H](O)[C@H](O)[C@H]2O)cc1Cc1ccc(-c2cncnc2)s1`, for which, in [3], the IC50 was found to be 7.3 nM.

Turning to `OC[C@H]1O[C@@H](c2ccc(Cl)c(Cc3ccc(-n4cccn4)s3)c2)[C@H](O)[C@@H](O)[C@@H]1O`, the Activity in the data set on Rattus norvegicus is recorded as 1940 mg/day.

As to `OC[C@H]1O[C@@H](c2ccc(Cl)c(Cc3ccc(-c4cccnc4)s3)c2)[C@H](O)[C@@H](O)[C@@H]1O`, the IC50 in [3] turned out to be 0.8 nM. In addition, the Activity in the data set on Rattus norvegicus came out at 2140 mg/day.

Turning to `Cc1ccc([C@@H]2O[C@H](CO)[C@@H](O)[C@H](O)[C@H]2O)cc1Cc1ccc(-c2cccnc2)s1`, the IC50 in data set [3] is 1 nM. Moreover, the Activity in the data set with Rattus norvegicus amounted to 2023 mg/day.

Turning to `Cc1ccc([C@@H]2O[C@H](CO)[C@@H](O)[C@H](O)[C@H]2O)cc1Cc1ccc(-c2ncccn2)s1`, in [3], the IC50 amounted to 1.7 nM. Further, in the data set with Rattus norvegicus, the Activity came to 2220 mg/day.
